Key:
[1] = Solubility in pH 7.4 Krebs-HEPES buffer at 10 uM after 2 hrs by UV-visible spectrophotometric analysis; format: physicochemical; conditions: pH 7.4, 2 h
Procedure, shortened: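 10 µM test solutions prepared from DMSO stocks as for the Hoechst 33342 assay, in Krebs-HEPES pH 7.4. Absorbance at an absorption peak maximum recorded every 120 s for 2 h at room temperature by UV/visible spectrophotometer.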

[2] = molecular target: T1, Broad substrate specificity ATP-binding cassette transporter ABCG2 (Homo sapiens, UniProt Q9UNQ0); assay: Inhibition of human ABCG2 expressed in MDCK2 cells assessed as reduction in Hoechst 33342 efflux pre-incubated for 30 mins before Hoechst 33342 addition and measured for 120 mins by microplate reader analysis; format: cell-based
T1 sequence (Q9UNQ0 whole entry): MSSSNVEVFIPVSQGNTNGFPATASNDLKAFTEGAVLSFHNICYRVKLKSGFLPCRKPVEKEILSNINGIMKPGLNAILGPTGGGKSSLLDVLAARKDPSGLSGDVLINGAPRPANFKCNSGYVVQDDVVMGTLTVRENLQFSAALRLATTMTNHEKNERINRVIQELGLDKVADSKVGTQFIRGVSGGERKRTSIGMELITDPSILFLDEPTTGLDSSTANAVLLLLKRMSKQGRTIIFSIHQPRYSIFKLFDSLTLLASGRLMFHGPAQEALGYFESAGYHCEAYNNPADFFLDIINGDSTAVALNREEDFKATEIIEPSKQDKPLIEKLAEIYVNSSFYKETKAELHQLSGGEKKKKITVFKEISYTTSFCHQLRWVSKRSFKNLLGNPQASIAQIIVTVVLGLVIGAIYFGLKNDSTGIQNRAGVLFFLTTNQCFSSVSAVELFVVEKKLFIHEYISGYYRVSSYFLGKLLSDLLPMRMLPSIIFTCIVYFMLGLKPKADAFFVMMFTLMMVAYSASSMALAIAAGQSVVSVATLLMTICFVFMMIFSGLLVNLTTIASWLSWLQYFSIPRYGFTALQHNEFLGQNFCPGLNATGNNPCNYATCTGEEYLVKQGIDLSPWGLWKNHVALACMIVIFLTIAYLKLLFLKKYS
Procedure, shortened: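 Compound dilutions up to 10 µM (from 10 mM DMSO stocks) pre-incubated 30 min at 37 °C. Hoechst 33342 then added from 6 µM solution. Fluorescence (ex 355/em 460 nm) read each 60 s over 120 min.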

ABCB1 = ABCB1 (Homo sapiens, UniProt P08183); assay: Inhibition of ABCB1 in human A2780/ADR cells assessed as reduction in calcein AM efflux at 10 uM pre-incubated for 30 mins before calcein AM addition and measured for 60 mins by microplate reader analysis relative to control; format: cell-based; conditions: probe calcein AM
Procedure, shortened: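 Compound at 10 µM pre-incubated 30 min at 37 °C. Calcein AM added from 3.125 µM solution. Fluorescence (ex 485/em 520 nm) read every 60 s for 60 min.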

[3] = molecular target: T1, Broad substrate specificity ATP-binding cassette transporter ABCG2; assay: Inhibition of human ABCG2 expressed in baculovirus infected Sf9 cell membrane assessed as inhibition of vanadate sensitive ATPase activity at 1 uM after 20 mins by colorimetric method; conditions: sf9, 20 min
[4] = Ratio of GI50 for MDCK2 cells expressing human ABCG2 to IC50 for human ABCG2 expressed in MDCK2 cells
[5] = molecular target: T1, Broad substrate specificity ATP-binding cassette transporter ABCG2; assay: Reversal of human ABCG2-mediated resistance to SN-38 in human ABCG2 expressed MDCK2 cells assessed as reduction in SN-38 GI50 after 72 hrs by MTT assay
[6] = Ratio of GI50 for wild-type MDCK2 cells to IC50 for human ABCG2 expressed in MDCK2 cells
[7] = molecular target: T1, Broad substrate specificity ATP-binding cassette transporter ABCG2; assay: Inhibition of human ABCG2 expressed in baculovirus infected Sf9 cell membrane assessed as inhibition of vanadate sensitive quercetin-stimulated ATPase activity after 20 mins by colorimetric method
Procedure, shortened: (§1)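 Cholesterol-loaded membranes from Sf9 cells infected with baculovirus carrying human wild-type ABCG2; 10 µg protein per reaction. Buffer: 40 mM MOPS-Tris pH 7.0, 50 mM KCl, 2 mM DTT, 0.5 mM EGTA-Tris, 5 mM azide, 1 mM ouabain. Started with 3.3 mM MgATP, 20 min at 37 °C, stopped with SDS. Pi measured by molybdate/ascorbate colour at 880 nm against K2HPO4 standard.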

[8] = molecular target: T1, Broad substrate specificity ATP-binding cassette transporter ABCG2; assay: Inhibition of human ABCG2 expressed in baculovirus infected Sf9 cell membrane assessed as inhibition of vanadate sensitive basal ATPase activity after 20 mins by colorimetric method; procedure, shortened: as §1
[9] = molecular target: T1, Broad substrate specificity ATP-binding cassette transporter ABCG2; assay: Inhibition of human ABCG2 expressed in MDCK2 cells assessed as reduction in pheophorbide A efflux pre-incubated for 30 mins before pheophorbide A addition and measured for 120 mins by flow cytometry
[10] = Cytotoxicity against wild-type MDCK2 cells assessed as reduction in cell viability after 72 hrs by MTT assay; format: cell-based, Canis lupus familiaris; conditions: dog, wild-type MDCK2 (MDCK-II) cells
Procedure, shortened: (§2)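 MDCK II cells retrovirally transfected with human ABCG2-GFP cDNA, and wild-type MDCK II, in DMEM with 10% FBS. Seeded at 3 x 10^3 cells/well and attached 6 h at 37 °C, 5% CO2. Compounds up to 100 µM for 72 h. Controls were 10% DMSO and medium. MTT (5 mg/ml) added for 1 h, read at 570 nm minus 690 nm. Data normalised; GI50 from variable-slope sigmoidal fit.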

ABCG2 = molecular target: T2, ABCG2 (Homo sapiens, UniProt Q9UNQ0); assay: Ratio of IC50 for human ABCG2 expressed in baculovirus infected Sf9 cell membrane assessed as inhibition of vanadate sensitive quercetin-stimulated ATPase activity to IC50 for human ABCG2 expressed in baculovirus infected Sf9 cell membrane assessed as inhibition of vanadate sensitive basal ATPase activity; conditions: read-out: Ratio IC50
T2 sequence (Q9UNQ0 whole entry): T1 sequence (Q9UNQ0 whole entry)

[11] = Cytotoxicity against MDCK2 cells expressing human ABCG2 assessed as reduction in cell viability after 72 hrs by MTT assay; format: ADME, cell-based, Canis lupus familiaris; conditions: dog, MDCK2 (MDCK-II) cells expressing human ABCG2; procedure, shortened: as §2
[12] = molecular target: ATP-dependent translocase ABCB1 (Homo sapiens, UniProt P08183); assay: Inhibition of ABCB1 in human A2780/ADR cells assessed as reduction in calcein AM efflux pre-incubated for 30 mins before calcein AM addition and measured for 60 mins by microplate reader analysis relative to control; format: cell-based
ATP-dependent translocase ABCB1, sequence (P08183 whole entry): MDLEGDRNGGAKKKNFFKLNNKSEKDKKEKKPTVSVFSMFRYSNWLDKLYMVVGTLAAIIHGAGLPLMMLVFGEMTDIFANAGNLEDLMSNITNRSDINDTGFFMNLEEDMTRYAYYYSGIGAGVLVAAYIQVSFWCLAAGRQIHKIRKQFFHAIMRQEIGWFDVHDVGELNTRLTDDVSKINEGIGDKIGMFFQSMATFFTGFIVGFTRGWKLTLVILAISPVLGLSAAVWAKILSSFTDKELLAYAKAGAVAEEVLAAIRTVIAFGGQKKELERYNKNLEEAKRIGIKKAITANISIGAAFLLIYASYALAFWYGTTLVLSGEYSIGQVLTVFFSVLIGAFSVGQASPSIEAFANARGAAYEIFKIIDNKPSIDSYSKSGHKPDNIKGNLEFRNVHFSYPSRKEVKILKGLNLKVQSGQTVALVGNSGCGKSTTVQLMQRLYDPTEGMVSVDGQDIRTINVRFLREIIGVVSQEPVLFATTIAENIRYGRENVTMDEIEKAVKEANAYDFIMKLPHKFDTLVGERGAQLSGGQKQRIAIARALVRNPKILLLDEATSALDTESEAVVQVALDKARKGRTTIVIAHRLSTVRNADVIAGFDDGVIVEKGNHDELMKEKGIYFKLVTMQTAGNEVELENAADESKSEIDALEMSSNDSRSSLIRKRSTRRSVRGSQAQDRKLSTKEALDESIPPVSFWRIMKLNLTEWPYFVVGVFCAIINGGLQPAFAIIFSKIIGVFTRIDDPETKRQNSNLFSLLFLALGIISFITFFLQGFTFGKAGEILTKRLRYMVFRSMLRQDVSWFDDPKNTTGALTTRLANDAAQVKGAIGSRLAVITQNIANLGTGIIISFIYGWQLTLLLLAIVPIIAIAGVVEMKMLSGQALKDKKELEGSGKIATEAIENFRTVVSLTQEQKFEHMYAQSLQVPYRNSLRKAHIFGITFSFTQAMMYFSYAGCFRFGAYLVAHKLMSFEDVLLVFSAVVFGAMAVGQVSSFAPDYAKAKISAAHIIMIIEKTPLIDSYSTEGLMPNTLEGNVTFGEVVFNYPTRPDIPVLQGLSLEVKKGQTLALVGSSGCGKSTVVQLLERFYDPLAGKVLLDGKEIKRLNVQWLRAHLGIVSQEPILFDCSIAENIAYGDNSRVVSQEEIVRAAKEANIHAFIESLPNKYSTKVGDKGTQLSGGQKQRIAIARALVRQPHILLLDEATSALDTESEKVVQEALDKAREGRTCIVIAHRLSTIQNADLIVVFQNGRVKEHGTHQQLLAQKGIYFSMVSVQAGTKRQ

ABCB1, sequence (P08183 whole entry): as above

| IC50 ([2]; read-out: IC50) | inhibition at 1 h, 10 µM (ABCB1) | IC50 [12] | SMILES | also measured |
| --- | --- | --- | --- | --- |
| 741 nM | < 25% |  | O=C(c1ccccc1)N1CCc2c([nH]c3ccccc23)C1c1ccc(Cl)cc1 (configuration not stated) | inhibition (INH) [3]: Active; Ratio [4]: 20 - 30; Activity [5]: Dose-dependent effect; Ratio [6]: 20 - 30; IC50 [7]: 560 nM; IC50 [8]: 60 nM; IC50 ([9]; read-out: IC50): 784 nM; GI50 at 72 h [10]: 16400 nM; selectivity ratio (ABCG2): 9.3; GI50 at 72 h [11]: 18100 nM |
| 1750 nM | > 25% | 9550 nM | COc1ccc(C(=O)N2CCc3c([nH]c4ccccc34)C2c2ccccc2)cc1 (configuration not stated) |  |
| 3620 nM | > 25% | 7330 nM | COc1ccc(C2c3[nH]c4ccccc4c3CCN2C(=O)c2ccccc2)cc1OC (configuration not stated) |  |
| 1450 nM | > 25% | 3380 nM | COc1ccc(C(=O)N2CCc3c([nH]c4ccccc34)C2c2cccc(OC)c2)cc1 (configuration not stated) |  |
| 4490 nM | > 25% | 11300 nM | O=C(c1ccccc1)N1CCc2c([nH]c3ccccc23)C1c1ccccc1F (configuration not stated) |  |
| 1430 nM | < 25% |  | Cc1ccc(C2c3[nH]c4ccccc4c3CCN2C(=O)c2ccccc2)cc1 (configuration not stated) |  |
| 2210 nM | > 25% | 12000 nM | COc1ccc(C2c3[nH]c4ccccc4c3CCN2C(=O)c2ccccc2)cc1 (configuration not stated) |  |
| 1890 nM | > 25% | 13400 nM | O=C(c1ccccc1)N1CCc2c([nH]c3ccccc23)C1c1ccc(F)cc1 (configuration not stated) |  |
| 883 nM | > 25% | 19200 nM | COc1ccc(C(=O)N2CCc3c([nH]c4ccccc34)C2c2cccc(Cl)c2)cc1 (configuration not stated) |  |
| 869 nM | > 25% | 22500 nM | O=C(c1ccccc1)N1CCc2c([nH]c3ccccc23)C1c1cccc(Cl)c1 (configuration not stated) | IC50 ([9]; read-out: IC50): 811 nM |
| 1920 nM | > 25% | 6220 nM | COc1cccc(C2c3[nH]c4ccccc4c3CCN2C(=O)c2ccccc2)c1 (configuration not stated) |  |
| 7820 nM | > 25% | 7400 nM | CC(=O)Nc1ccc(C2c3[nH]c4ccccc4c3CCN2C(=O)c2ccccc2)cc1 (configuration not stated) | solubility [1]: Soluble |
| 2780 nM | > 25% | 7940 nM | O=C(c1ccccc1)N1CCc2c([nH]c3ccccc23)C1c1ccccc1 (configuration not stated) | inhibition (INH) [3]: Active; solubility [1]: Soluble; Activity [5]: Dose-dependent effect; IC50 [7]: 2020 nM; IC50 [8]: 196 nM; GI50 at 72 h [10]: 12400 nM; selectivity ratio (ABCG2): 10.3; GI50 at 72 h [11]: 12900 nM |
| 687 nM | < 25% |  | O=C(c1ccccc1)N1CCc2c([nH]c3ccccc23)C1c1ccc(Br)cc1 (configuration not stated) | inhibition (INH) [3]: Active; Ratio [4]: 20 - 30; Activity [5]: Dose-dependent effect; Ratio [6]: 20 - 30; IC50 [7]: 863 nM; IC50 [8]: 112 nM; GI50 at 72 h [10]: 19400 nM; selectivity ratio (ABCG2): 7.7; GI50 at 72 h [11]: 20600 nM |
| 1100 nM | > 25% | 8760 nM | O=C(c1ccccc1)N1CCc2c([nH]c3ccccc23)C1c1ccc(F)c(F)c1 (configuration not stated) | IC50 ([9]; read-out: IC50): 1800 nM |
| 2000 nM | > 25% | 6550 nM | N#Cc1cccc(C2c3[nH]c4ccccc4c3CCN2C(=O)c2ccccc2)c1 (configuration not stated) |  |

Second part, the compound before the results:

| SMILES | IC50 ([2]; read-out: IC50) | inhibition at 1 h, 10 µM (ABCB1) | IC50 [12] | also measured |
| --- | --- | --- | --- | --- |
| CCn1c2c(c3ccccc31)CCN(C(=O)c1cccc(OC)c1)C2c1ccc(Cl)c(Cl)c1 (configuration not stated) | > 10000 nM | < 25% |  | solubility [1]: Soluble |
| COc1ccc(C(=O)N2CCc3c([nH]c4ccccc34)C2c2ccc(C(F)(F)F)cc2)cc1 (configuration not stated) | 1230 nM | < 25% |  | solubility [1]: Soluble |
| c1ccc(CN2CCc3c([nH]c4ccccc34)C2c2ccccc2)cc1 (configuration not stated) | > 10000 nM | < 25% |  | solubility [1]: Soluble |
| COc1ccc2c(c1)[nH]c1c(C)nccc12 [HARMINE] |  |  |  | inhibition (INH) [3]: Not Active; GI50 at 72 h [10]: 2300 nM; GI50 at 72 h [11]: 2420 nM |
| COc1ccc(C(=O)N2CCc3c([nH]c4ccccc34)C2c2ccc(F)c(F)c2)cc1 (configuration not stated) | 805 nM | > 25% | 8240 nM |  |
| c1ccc(C2NCCc3c2[nH]c2ccccc32)cc1 (configuration not stated) |  | < 25% |  | IC50 [2]: Not Active; IC50 [9]: Not Active |
| COc1ccc(C(=O)N2CCc3c([nH]c4ccccc34)C2c2ccc(F)c(F)c2)cc1OC (configuration not stated) | 1100 nM | > 25% | 2860 nM |  |
| O=C(c1ccc(Cl)cc1)N1CCc2c([nH]c3ccccc23)C1c1ccc(F)c(F)c1 (configuration not stated) | 1260 nM | > 25% | 23400 nM |  |
| O=C(c1ccc(Cl)cc1)N1CCc2c([nH]c3ccccc23)C1c1ccc(Cl)c(Cl)c1 (configuration not stated) | 1030 nM | < 25% |  |  |
| Clc1ccc(C2c3[nH]c4ccccc4c3CCN2Cc2ccccc2)cc1Cl (configuration not stated) | > 10000 nM | < 25% |  | solubility [1]: Soluble |
| CCn1c2c(c3ccccc31)CCN(C(=O)c1ccccc1)C2c1ccccc1 (configuration not stated) | 10400 nM | > 25% | 9230 nM | solubility [1]: Soluble |
| O=C(c1ccc(Cl)cc1)N1CCc2c([nH]c3ccccc23)C1c1ccc(Br)cc1 (configuration not stated) | 1780 nM | < 25% |  |  |
| CC(C)CC1c2[nH]c3ccccc3c2CCN1C(=O)c1ccccc1 (configuration not stated) | 2330 nM | > 25% | 12900 nM |  |
| O=C(c1cccc2ccccc12)N1CCc2c([nH]c3ccccc23)C1c1ccc(Cl)c(Cl)c1 (configuration not stated) | 1320 nM | < 25% |  |  |
| COc1cccc(C2NCCc3c2[nH]c2ccccc32)c1 (configuration not stated) |  | < 25% |  | IC50 [2]: Not Active; IC50 [9]: Not Active |
| COc1ccc2[nH]c3c(c2c1)CCN(C(=O)c1ccccc1)C3c1ccc(Cl)c(Cl)c1 (configuration not stated) | 382 nM | < 25% |  | inhibition (INH) [3]: Active; Ratio [4]: <=20; Activity [5]: Dose-dependent effect; Ratio [6]: <=20; IC50 [7]: 299 nM; IC50 [8]: 29 nM; GI50 at 72 h [10]: 5270 nM; selectivity ratio (ABCG2): 10.4; GI50 at 72 h [11]: 4170 nM |
| COc1ccc(C(=O)N2CCc3c([nH]c4ccccc34)C2c2ccc(Cl)c(Cl)c2)cc1OC (configuration not stated) | 698 nM | > 25% | 14300 nM |  |

Source: ChEMBL document CHEMBL4477211, “Synthesis and Investigation of Tetrahydro-β-carboline Derivatives as Inhibitors of the Breast Cancer Resistance Protein (ABCG2)” (J Med Chem, 2016)
